In ChEMBL document CHEMBL5230168, “Design, synthesis, and biological evaluation of new arjunolic acid derivatives as anticancer agents” (RSC Med Chem, 2023):

Experiments:
[1] = tested on: HT-29; assay: Cytotoxicity against human HT-29 cells assessed as inhibition of cell growth incubated for 72 hrs by MTT assay; type: functional, cell-based; conditions: HT-29, 72 h
Summary of the method: (§1)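 Cells seeded per well (HT-29 4500, PANC-1 4000, SK-MEL-28 3200, A375 1200, A549 2500, H2170 and BJ 10 000) and left 24 h. They were then exposed to increasing concentrations for 72 h and incubated 1 h with MTT 0.5 mg mL−1. Formazan was dissolved in DMSO and absorbance read at 550 nm. IC50 from three independent experiments. Final DMSO ≤0.5%.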

[2] = tested on: PANC-1; assay: Cytotoxicity against human PANC-1 cells assessed as inhibition of cell growth incubated for 72 hrs by MTT assay; type: functional, cell-based; conditions: PANC-1, 72 h; summary of the method: as §1
[3] = tested on: A549; assay: Cytotoxicity against human A549 cells assessed as inhibition of cell growth incubated for 72 hrs by MTT assay; type: functional, cell-based; conditions: A549, 72 h; summary of the method: as §1
[4] = tested on: SK-MEL-28; assay: Cytotoxicity against human SK-MEL-28 cells assessed as inhibition of cell growth incubated for 72 hrs by MTT assay; type: functional, cell-based; conditions: SK-MEL-28, 72 h; summary of the method: as §1
[5] = tested on: NCI-H2170; assay: Cytotoxicity against human NCI-H2170 cells assessed as inhibition of cell growth incubated for 72 hrs by MTT assay; type: functional, cell-based; conditions: NCI-H2170, 72 h; summary of the method: as §1
[6] = tested on: A-375; assay: Cytotoxicity against human A-375 cells assessed as inhibition of cell growth incubated for 72 hrs by MTT assay; type: functional, cell-based; conditions: A-375, 72 h; summary of the method: as §1
[7] = tested on: HT-29; assay: Potency index, ratio of Arjunolic acid IC50 to test compound IC50 for cytotoxicity against human HT-29 cells assessed as inhibition of cell growth incubated for 72 hrs by MTT assay; type: functional
Summary of the method: (§2)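 Potency index: arjunolic acid IC50 divided by derivative IC50 from the 72 h MTT assay on HT-29 (4500 cells/well) or PANC-1 (4000 cells/well). IC50 from three independent experiments.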

[8] = tested on: PANC-1; assay: Potency index, ratio of Arjunolic acid IC50 to test compound IC50 for cytotoxicity against human PANC-1 cells assessed as inhibition of cell growth incubated for 72 hrs by MTT assay; type: functional; summary of the method: as §2
[9] = Selectivity index, ratio of IC50 for cytotoxicity against human BJ cells to IC50 for cytotoxicity against human PANC-1; type: toxicity, cell-based; conditions: BJ cells and PANC-1 cells, read-out: Ratio IC50
Summary of the method: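 Selectivity index: BJ fibroblast IC50 over PANC-1 IC50, both from the 72 h MTT assay with 24 h pre-seeding (10 000 and 4000 cells/well). IC50 from three independent experiments.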

[10] = Cytotoxicity against human BJ cells assessed as inhibition of cell growth incubated for 72 hrs by MTT assay; type: toxicity, cell-based; summary of the method: as §1

| SMILES | IC50 [1] [µM] | IC50 [2] [µM] | other results |
| --- | --- | --- | --- |
| CNC(=O)[C@]12CCC(C)(C)C[C@H]1C1=CC[C@@H]3[C@@]4(C)C[C@@H](O)OC[C@](C)(C=O)[C@@H]4CC[C@@]3(C)[C@]1(C)CC2 | 25.9 | 16.6 | – |
| COC(=O)[C@]12CCC(C)(C)C[C@H]1C1=CC[C@@H]3[C@@]4(C)C(C=O)=C[C@@](C)(CO)[C@@H]4CC[C@@]3(C)[C@]1(C)CC2 | 0.87 | 0.82 | IC50 [3]: 1.22 µM; IC50 [4]: 0.85 µM; IC50 [5]: 2.11 µM; IC50 [6]: 0.85 µM |
| CNC(=O)[C@]12CCC(C)(C)C[C@H]1C1=CC[C@@H]3[C@@]4(C)C[C@@H](O)[C@H](O)[C@@](C)(CO)[C@@H]4CC[C@@]3(C)[C@]1(C)CC2 | > 30 | > 30 | – |
| CCNC(=O)[C@]12CCC(C)(C)C[C@H]1C1=CC[C@@H]3[C@@]4(C)C[C@@H](O)OC[C@](C)(C=O)[C@@H]4CC[C@@]3(C)[C@]1(C)CC2 | – | 22 | – |
| CC1(C)CC[C@]2(C(N)=O)CC[C@]3(C)C(=CC[C@@H]4[C@@]5(C)C(C=O)=C[C@@](C)(CO)[C@@H]5CC[C@]43C)[C@@H]2C1 | 5.81 | 3.74 | – |
| COC(=O)[C@]12CCC(C)(C)C[C@H]1C1=CC[C@@H]3[C@@]4(C)C[C@@H](O)[C@H](O)[C@@](C)(CO)[C@@H]4CC[C@@]3(C)[C@]1(C)CC2 | 16.7 | 19.7 | Ratio IC50 [7]: 2.2; Ratio IC50 [8]: 2.7 |
| CCNC(=O)[C@]12CCC(C)(C)C[C@H]1C1=CC[C@@H]3[C@@]4(C)C(C=O)=C[C@@](C)(CO)[C@@H]4CC[C@@]3(C)[C@]1(C)CC2 | 3.43 | 4.15 | – |
| CC1(C)CC[C@]2(C(=O)O)CC[C@]3(C)C(=CC[C@@H]4[C@@]5(C)C[C@@H](O)OC[C@](C)(C=O)[C@@H]5CC[C@]43C)[C@@H]2C1 | > 30 | > 30 | – |
| CNC(=O)[C@]12CCC(C)(C)C[C@H]1C1=CC[C@@H]3[C@@]4(C)C(C=O)=C[C@@](C)(CO)[C@@H]4CC[C@@]3(C)[C@]1(C)CC2 | 7.41 | 2.38 | – |
| CNC(=O)[C@]12CCC(C)(C)C[C@H]1C1=CC[C@@H]3[C@@]4(C)C[C@@H](OC(C)=O)[C@H](OC(C)=O)[C@@](C)(COC(C)=O)[C@@H]4CC[C@@]3(C)[C@]1(C)CC2 | 16.5 | 0.93 | Ratio IC50 [8]: 60 |
| CCNC(=O)[C@]12CCC(C)(C)C[C@H]1C1=CC[C@@H]3[C@@]4(C)C[C@@H](O)[C@H](O)[C@@](C)(CO)[C@@H]4CC[C@@]3(C)[C@]1(C)CC2 | 25.5 | 27.6 | – |
| C=CCOC(=O)[C@]12CCC(C)(C)C[C@H]1C1=CC[C@@H]3[C@@]4(C)C[C@@H](O)[C@H](O)[C@@](C)(CO)[C@@H]4CC[C@@]3(C)[C@]1(C)CC2 | 12.8 | 18.9 | Ratio IC50 [7]: 2.8; Ratio IC50 [8]: 3 |
| CC1(C)CC[C@]2(C(=O)O)CC[C@]3(C)C(=CC[C@@H]4[C@@]5(C)C(C=O)=C[C@@](C)(CO)[C@@H]5CC[C@]43C)[C@@H]2C1 | 5.73 | 5.27 | – |
| CC1(C)CC[C@]2(C(=O)O)CC[C@]3(C)C(=CC[C@@H]4[C@@]5(C)C[C@@H](O)[C@H](O)[C@@](C)(CO)[C@@H]5CC[C@]43C)[C@@H]2C1 [ARJUNOLIC ACID] | 36.4 | 56.3 | – |
| CCOC(=O)[C@]12CCC(C)(C)C[C@H]1C1=CC[C@@H]3[C@@]4(C)C[C@@H](O)OC[C@](C)(C=O)[C@@H]4CC[C@@]3(C)[C@]1(C)CC2 | 6.7 | 7.14 | – |
| C=CCOC(=O)[C@]12CCC(C)(C)C[C@H]1C1=CC[C@@H]3[C@@]4(C)C(C=O)=C[C@@](C)(CO)[C@@H]4CC[C@@]3(C)[C@]1(C)CC2 | 0.55 | 0.84 | IC50 [3]: 0.82 µM; IC50 [4]: 0.53 µM; IC50 [5]: 1.51 µM; IC50 [6]: 0.59 µM |
| CC1(C)CC[C@]2(C(N)=O)CC[C@]3(C)C(=CC[C@@H]4[C@@]5(C)C[C@@H](O)[C@H](O)[C@@](C)(CO)[C@@H]5CC[C@]43C)[C@@H]2C1 | > 30 | > 30 | – |
| CCNC(=O)[C@]12CCC(C)(C)C[C@H]1C1=CC[C@@H]3[C@@]4(C)C[C@@H](OC(C)=O)[C@H](OC(C)=O)[C@@](C)(COC(C)=O)[C@@H]4CC[C@@]3(C)[C@]1(C)CC2 | 1.17 | 0.63 | Ratio IC50 [8]: 89 |
| CCOC(=O)[C@]12CCC(C)(C)C[C@H]1C1=CC[C@@H]3[C@@]4(C)C[C@@H](O)[C@H](O)[C@@](C)(CO)[C@@H]4CC[C@@]3(C)[C@]1(C)CC2 | 11.6 | 20.2 | Ratio IC50 [7]: 3.1; Ratio IC50 [8]: 2.7 |
| CCCCOC(=O)[C@]12CCC(C)(C)C[C@H]1C1=CC[C@@H]3[C@@]4(C)C(C=O)=C[C@@](C)(CO)[C@@H]4CC[C@@]3(C)[C@]1(C)CC2 | 0.55 | 0.43 | IC50 [3]: 0.58 µM; selectivity ratio [9]: 6.5; IC50 at 72 h [10]: 2.79 µM; IC50 [4]: 0.45 µM; IC50 [5]: 1.3 µM; IC50 [6]: 0.55 µM |
| CC(=O)OC[C@@]1(C)[C@@H]2CC[C@]3(C)[C@H](CC=C4[C@@H]5CC(C)(C)CC[C@]5(C(N)=O)CC[C@]43C)[C@@]2(C)C[C@@H](OC(C)=O)[C@@H]1OC(C)=O | 19.3 | 3.63 | Ratio IC50 [8]: 15 |
| CCCCOC(=O)[C@]12CCC(C)(C)C[C@H]1C1=CC[C@@H]3[C@@]4(C)C[C@@H](O)OC[C@](C)(C=O)[C@@H]4CC[C@@]3(C)[C@]1(C)CC2 | 4.46 | 4.58 | – |
| CC(=O)OC[C@@]1(C)[C@@H]2CC[C@]3(C)[C@H](CC=C4[C@@H]5CC(C)(C)CC[C@]5(C(=O)O)CC[C@]43C)[C@@]2(C)C[C@@H](OC(C)=O)[C@@H]1OC(C)=O | 12.4 | 14.9 | – |
| CCCCOC(=O)[C@]12CCC(C)(C)C[C@H]1C1=CC[C@@H]3[C@@]4(C)C[C@@H](O)[C@H](O)[C@@](C)(CO)[C@@H]4CC[C@@]3(C)[C@]1(C)CC2 | 13.7 | 20.2 | Ratio IC50 [7]: 2.7; Ratio IC50 [8]: 2.7 |
| C=CCOC(=O)[C@]12CCC(C)(C)C[C@H]1C1=CC[C@@H]3[C@@]4(C)C[C@@H](O)OC[C@](C)(C=O)[C@@H]4CC[C@@]3(C)[C@]1(C)CC2 | 4.38 | 4.92 | – |
| COC(=O)[C@]12CCC(C)(C)C[C@H]1C1=CC[C@@H]3[C@@]4(C)C[C@@H](O)OC[C@](C)(C=O)[C@@H]4CC[C@@]3(C)[C@]1(C)CC2 | 5.59 | 6.7 | – |
| CC1(C)CC[C@]2(C(N)=O)CC[C@]3(C)C(=CC[C@@H]4[C@@]5(C)C[C@@H](O)OC[C@](C)(C=O)[C@@H]5CC[C@]43C)[C@@H]2C1 | – | 29.3 | – |
